{
  "source": "paper PMC5648746",
  "about": "(Clinical Pharmacokinetics, 2017)",
  "key": {"[1]": {"test_system": "human cDNA-expressed CYP isozymes", "conditions": "clinically relevant ixazomib concentrations; cited from earlier work"}, "[2]": {"conditions": "previous population PK analysis, four phase I studies; cited from earlier work"}, "[3]": {"conditions": "cited from earlier work"}, "[4]": {"conditions": "single oral dose of radio-labelled ixazomib, five patients with advanced cancer; cited from earlier work"}, "[5]": {"experiment": "Individual predicted exposure", "assay_type": "in vivo, human", "conditions": "oral ixazomib; figure value with 95% CI"}, "[6]": {"conditions": "Western patients, weekly dose; cited from earlier work"}, "[7]": {"conditions": "after a high-calorie high-fat meal; cited from earlier work"}, "[8]": {"test_system": "patients with multiple myeloma", "conditions": "ixazomib plus lenalidomide-dexamethasone vs placebo plus lenalidomide-dexamethasone, TOURMALINE-MM1; cited from earlier work"}, "[9]": {"experiment": "Population pharmacokinetic analysis", "assay_type": "in vivo, human", "procedure,_shortened": "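Plasma from 755 adults with advanced haematologic or non-haematologic malignancies given oral (BSA-based or fixed) or IV (BSA-based) doses, weekly (28-day cycle) or twice-weekly (21-day cycle); sampled pre-dose and post-dose. LC-MS/MS with 13C9-labelled internal standard, linear 0.5–500 ng/mL. Three-compartment model, first-order absorption with lag; additive log-scale residual error; stepwise covariate selection, p = 0.01 plus ≥10% variance reduction.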"}, "[10]": {"conditions": "cited from earlier work", "remark": "listed apart in the source"}, "[11]": {"conditions": "typical (population) parameter estimates"}},
  "data": [
    {"compound": "CC(C)C[C@H](NC(=O)CNC(=O)c1cc(Cl)ccc1Cl)B(O)O", "note": "[ixazomib]", "values": [
      {"measurement": "Contribution of specific CYP isozymes to ixazomib metabolism", "setting": "[1]", "result": "no specific CYP isozyme predominantly contributed"},
      {"measurement": "Estimated absolute bioavailability", "setting": "[2]", "result": 60, "unit": "%"},
      {"measurement": "Decrease in systemic exposure (AUC) of ixazomib with rifampin", "setting": "[3]; co-administration of strong pleiotropic PXR-mediated inducer rifampin", "result": 74, "unit": "%"},
      {"measurement": "Effect of the strong CYP3A inhibitor clarithromycin on ixazomib pharmacokinetics", "setting": "[3]; controlled phase I clinical study", "result": "absence of an effect"},
      {"measurement": "Administered radioactivity excreted in feces", "setting": "[4]", "result": 22, "unit": "%"},
      {"measurement": "Administered radioactivity excreted in urine", "setting": "[4]", "result": 62, "unit": "%"},
      {"measurement": "Percent change in mean AUC∞, Asian race relative to White race", "setting": "[5]", "result": 35, "unit": "%"},
      {"measurement": "Maximum tolerated dose", "setting": "[6]", "result": 5.5, "unit": "mg"},
      {"measurement": "Reduction in peak plasma concentration with food", "setting": "[7]", "result": 69, "unit": "%"},
      {"measurement": "Reduction in total systemic exposure (AUC) with food", "setting": "[7]", "result": 28, "unit": "%"},
      {"measurement": "Improvement in progression-free survival", "setting": "[8]", "result": 35, "unit": "%"},
      {"measurement": "Inter-individual variability on log CL", "setting": "[9]; % coefficient of variation", "result": 44, "unit": "%"},
      {"measurement": "Inter-individual variability on log F", "setting": "[9]; % coefficient of variation", "result": 73, "unit": "%"},
      {"measurement": "Inter-individual variability on log V4", "setting": "[9]; % coefficient of variation", "result": 79, "unit": "%"},
      {"measurement": "Change in V4 at the 5th percentile of BSA relative to median BSA", "setting": "[9]; BSA 1.5 m^2 vs median 1.87 m^2", "result": "−37", "unit": "%"},
      {"measurement": "Change in V4 at the 95th percentile of BSA relative to median BSA", "setting": "[9]; BSA 2.25 m^2 vs median 1.87 m^2", "result": "+46%"},
      {"measurement": "Impact of BSA on CL", "setting": "[9]; BSA had a small effect on V4", "result": "did not impact CL"},
      {"measurement": "Effect of age on ixazomib PK parameters", "setting": "[9]; age 23–91 years", "result": "not found to have a clinically relevant effect"},
      {"measurement": "Correlation between log CL and log F (random effects)", "setting": "[9]; coefficient of correlation", "result": 82, "unit": "%"},
      {"measurement": "Impact of BSA on V4 (V4[BSA]), estimate", "setting": "[9]; covariate coefficient of power function", "result": 2.06},
      {"measurement": "Absorption lag time (TLAG), untransformed parameter", "setting": "[9]; final model", "result": 13, "unit": "min"},
      {"measurement": "Absorption rate constant (Ka), untransformed parameter", "setting": "[9]; final model", "result": 0.34, "unit": "h⁻¹"},
      {"measurement": "Volume of the first peripheral compartment (V3), untransformed parameter", "setting": "[9]; final model", "result": 309, "unit": "L"},
      {"measurement": "Volume of the second peripheral compartment (V4), untransformed parameter", "setting": "[9]; final model, at median BSA", "result": 205, "unit": "L"},
      {"measurement": "Impact of CrCl and total bilirubin on ixazomib pharmacokinetics", "setting": "[9]; mild or moderate renal impairment (CrCl 30–90 mL/min), mild hepatic impairment", "result": "neither CrCl nor total bilirubin had any clinically relevant impact"},
      {"measurement": "Absorption rate constant (log Ka), estimate", "setting": "[9]; raw NONMEM estimate, log scale", "result": "−1.09"},
      {"measurement": "Volume of the first peripheral compartment (log V3), estimate", "setting": "[9]; raw NONMEM estimate, log scale", "result": 5.73},
      {"measurement": "Volume of the second peripheral compartment (log V4), estimate", "setting": "[9]; raw NONMEM estimate, log scale", "result": 5.32},
      {"measurement": "Population estimate of steady-state volume of distribution", "setting": "[9]; [11]", "result": 527, "unit": "L"},
      {"measurement": "Population estimate of t1/2,γ", "setting": "[9]; [11]", "result": 224, "unit": "h"},
      {"measurement": "Dose dependence of exposure (AUC)", "setting": "[10]", "result": "dose-proportional increases in exposure"},
      {"measurement": "Accumulation ratio for AUC", "setting": "[10]; once-weekly repeat-dose administration", "result": "approximately 2"},
      {"measurement": "Median time to maximum plasma concentration", "setting": "[10]; post-dose, oral", "result": 1, "unit": "h"}
    ]}
  ]
}
